We go through 4 compounds from ChEMBL document CHEMBL1124865, “Synthesis and biological evaluation of a series of parenteral 3'-quaternary ammonium cephalosporins” (J Med Chem, 1990).

Data set [1] deals with Pseudomonas aeruginosa. As to the kind of experiment: Antibacterial activity against Pseudomonas aeruginosa PS18. The class given is functional. The settings on record: Pseudomonas aeruginosa; read-out: MIC.
Another data set deals with Streptococcus pneumoniae. As to the kind of experiment: Antibacterial activity against Streptococcus pneumoniae. The class given is functional. The settings on record: Streptococcus pneumoniae; read-out: MIC.
The test system of data set [2] is Pseudomonas aeruginosa. The data set is described as follows: Antibacterial activity against Pseudomonas aeruginosa X528. The class given is functional. Conditions: Pseudomonas aeruginosa; read-out: MIC.
Data set [3] concerns Enterobacter cloacae. The data set is described as follows: Antibacterial activity against Enterobacter cloacae 265A. The class given is functional. The settings on record: Enterobacter cloacae; read-out: MIC.
The subject of data set [4] is Klebsiella pneumoniae. The data set is described as follows: microbe, parasite or virus in culture. Format: functional. Conditions: Klebsiella pneumoniae; read-out: MIC.
Data set [5] can be described thus: In vitro dose required for anticholinergic activity in isolated guinea pig trachea. The class given is functional.
The subject of data set [6] is Escherichia coli. As to the kind of experiment: Antibacterial activity against Escherichia coli TEM. Conditions: Escherichia coli; read-out: MIC. The class given is functional.
The subject of data set [7] is Staphylococcus aureus. The data set is described as follows: Antibacterial activity against penicillin G susceptible Staphylococcus aureus. The class given is functional. Conditions: Staphylococcus aureus; read-out: MIC.
Another data set deals with Streptococcus pyogenes. As to the kind of experiment: Antibacterial activity against Streptococcus pyogenes. Format: functional. The settings on record: Streptococcus pyogenes; read-out: MIC.
Data set [8] concerns Staphylococcus aureus. The data set is described as follows: Antibacterial activity against penicillin G resistance Staphylococcus aureus. The class given is functional. The settings on record: Staphylococcus aureus; read-out: MIC.
The subject of data set [9] is Enterobacter cloacae. The data set is described as follows: Antibacterial activity against Enterobacter cloacae EB5. The class given is functional. Conditions: Enterobacter cloacae; read-out: MIC.
For data set [10], the system named is Escherichia coli. The data set is described as follows: Antibacterial activity against Escherichia coli EC14. Format: functional. Conditions: Escherichia coli; read-out: MIC.
The subject of a further data set is Serratia marcescens. The data set is described as follows: Antibacterial activity against Serratia marcescens SE3. The class given is functional. The settings on record: Serratia marcescens; read-out: MIC.
For another data set, the system named is Enterococcus faecium. As to the kind of experiment: Antibacterial activity against Enterococcus faecium. The class given is functional. The settings on record: Enterococcus faecium; read-out: MIC.
Data set [11] has as its system Klebsiella pneumoniae. As to the kind of experiment: Antibacterial activity against Klebsiella pneumoniae X26. The settings on record: Klebsiella pneumoniae; read-out: MIC. The class given is functional.
The species named for data set [12] is Cavia porcellus. As to the kind of experiment: In vitro relative anticholinergic potential in isolated guinea pig trachea. Format: functional. An outline of the steps:
(§1)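 Guinea pig trachea in Krebs' solution at 37.5 °C, 95% O2/5% CO2, pH 7.4, 2 g resting tension. Cumulative carbachol log dose-response curve (3-fold steps) run before and 30 min after adding antagonist at 1 mM. […] Tukey test on log2 dose ratios.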

A short description of data set [13]: Terminal half life in dogs at the dose of 60 mg/kg. The class given is ADME, organism-based, Canis lupus familiaris. Further details: dose 60 mg/kg. Conditions: dog, in vivo. The essentials: (§2)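 Overnight-fasted female mongrel dogs with a Foley bladder catheter; bolus into the cephalic vein. Plasma and urine collected before dosing and over 24 h after. Antibacterial activity measured by microbiological assay.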

The test system of the next data set is Canis familiaris. The data set is described as follows: Percent of dose in dogs urine at the dose of 60 mg/kg. Format: functional, Canis lupus familiaris. The essentials: as §2
The species named for data set [14] is Cavia porcellus. The data set is described as follows: In vitro relative anticholinergic activity in isolated guinea pig trachea. The settings on record: read-out: pA2 (converted). The class given is functional. The essentials: as §1

≈ marks a conversion by molar mass, not a printed value.

As to `CO/N=C(\C(=O)N[C@@H]1C(=O)N2C(C(=O)[O-])=C(C[n+]3csc(CCO)c3C)CS[C@H]12)c1csc(N)n1`, the MIC in the data set on Pseudomonas aeruginosa [1] stood at 16 µg/mL (≈ 29.7 µM); in the data set with Streptococcus pneumoniae it was 0.03 µg/mL (≈ 0.0557 µM); with Pseudomonas aeruginosa [2] it was 8 µg/mL (≈ 14.9 µM); in the data set on Enterobacter cloacae [3], 4 µg/mL (≈ 7.43 µM); in the data set on Klebsiella pneumoniae [4], 4 µg/mL (≈ 7.43 µM); with Escherichia coli [6], 0.03 µg/mL (≈ 0.0557 µM). The MIC with Staphylococcus aureus [7] came out at 2 µg/mL (≈ 3.71 µM); in the data set on Streptococcus pyogenes, 0.03 µg/mL (≈ 0.0557 µM); in the data set on Staphylococcus aureus [8], 4 µg/mL (≈ 7.43 µM); in the data set with Enterobacter cloacae [9], 0.125 µg/mL (≈ 0.232 µM); in the data set on Escherichia coli [10], 0.06 µg/mL (≈ 0.111 µM); with Serratia marcescens, 0.125 µg/mL (≈ 0.232 µM). Moreover, the MIC with Enterococcus faecium worked out at 16 µg/mL (≈ 29.7 µM); in the data set on Klebsiella pneumoniae [11], 0.03 µg/mL (≈ 0.0557 µM). Also, the Dose ratio in [5] is given as 1.27. Further, the RAP in the data set listed under Cavia porcellus [12] worked out at 1.
Usually half-life stands for the time in which the quantity being followed falls by half. Regarding `CO/N=C(\C(=O)N[C@@H]1C(=O)N2C(C(=O)[O-])=C(C[n+]3ccc4sc(C(=O)O)cc4c3)CS[C@H]12)c1csc(N)n1`, the MIC in the data set on Pseudomonas aeruginosa [1] is 8 µg/mL (≈ 13.9 µM); in the data set on Streptococcus pneumoniae it was under 0.008 µg/mL; with Pseudomonas aeruginosa [2], 2 µg/mL (≈ 3.48 µM); in the data set on Enterobacter cloacae [3], 32 µg/mL (≈ 55.7 µM); in the data set on Klebsiella pneumoniae [4], 4 µg/mL (≈ 6.96 µM); in the data set with Escherichia coli [6], 0.03 µg/mL (≈ 0.0522 µM). For the same compound, the MIC in the data set on Staphylococcus aureus [7] was 2 µg/mL (≈ 3.48 µM); in the data set on Streptococcus pyogenes, under 0.008 µg/mL; in the data set with Staphylococcus aureus [8], 16 µg/mL (≈ 27.8 µM); in the data set with Enterobacter cloacae [9], 0.06 µg/mL (≈ 0.104 µM); with Escherichia coli [10], under 0.008 µg/mL; in the data set with Serratia marcescens it was 0.06 µg/mL (≈ 0.104 µM). For the same compound, the MIC in the data set with Enterococcus faecium is over 128 µg/mL; with Klebsiella pneumoniae [11], under 0.008 µg/mL. This compound registered a half-life in data set [13] of 1.5 h. Also, the “Percent of dose recovered in urine” value with Canis familiaris came out at 98%. Also, the Dose ratio in [5] is 1.52. The RAP in the data set filed under Cavia porcellus [12] is recorded as 2.
Turning to `CO/N=C(\C(=O)N[C@@H]1C(=O)N2C(C(=O)[O-])=C(C[n+]3ccc4sc(C)nc4c3)CS[C@H]12)c1csc(N)n1`, the MIC in the data set on Pseudomonas aeruginosa [1] amounted to 8 µg/mL (≈ 14.7 µM); with Streptococcus pneumoniae, 0.015 µg/mL (≈ 0.0275 µM); in the data set on Pseudomonas aeruginosa [2], 4 µg/mL (≈ 7.33 µM); in the data set with Enterobacter cloacae [3], 2 µg/mL (≈ 3.67 µM); in the data set with Klebsiella pneumoniae [4], 2 µg/mL (≈ 3.67 µM); with Staphylococcus aureus [7], 2 µg/mL (≈ 3.67 µM). Moreover, the MIC with Streptococcus pyogenes is 0.008 µg/mL (≈ 0.0147 µM); in the data set on Staphylococcus aureus [8], 2 µg/mL (≈ 3.67 µM); in the data set on Escherichia coli [10] it was 0.015 µg/mL (≈ 0.0275 µM); in the data set on Serratia marcescens, 0.125 µg/mL (≈ 0.229 µM); in the data set with Enterococcus faecium, 128 µg/mL (≈ 235 µM). The Kb in the data set listed under Cavia porcellus [14] is 603 µM. In addition, the RAP in the data set filed under Cavia porcellus [12] was 7.
For `CO/N=C(\C(=O)N[C@@H]1C(=O)N2C(C(=O)[O-])=C(C[n+]3ccc4nc(C)sc4c3)CS[C@H]12)c1csc(N)n1`, the MIC stood at 8 µg/mL (≈ 14.7 µM) in the data set on Pseudomonas aeruginosa [1]; 8 µg/mL (≈ 14.7 µM) in the data set with Pseudomonas aeruginosa [2]; 16 µg/mL (≈ 29.3 µM) in the data set with Enterobacter cloacae [3]; 1 µg/mL (≈ 1.83 µM) with Klebsiella pneumoniae [4]; 1 µg/mL (≈ 1.83 µM) in the data set on Staphylococcus aureus [7]; 0.015 µg/mL (≈ 0.0275 µM) in the data set on Streptococcus pyogenes. In addition, the MIC came to 4 µg/mL (≈ 7.33 µM) with Staphylococcus aureus [8], 0.25 µg/mL (≈ 0.458 µM) in the data set on Serratia marcescens and 128 µg/mL (≈ 235 µM) in the data set on Enterococcus faecium. Also, in the data set filed under Cavia porcellus [14], the Kb was 955 µM. In the data set listed under Cavia porcellus [12], this compound gave an RAP of 5.
